# Experimental data from paper PMC7873610 (European Journal of Medicinal Chemistry, 2021).
# Where two headings read alike, the source gives them in different places.
# Columns and labels:
# [1] = system: HeLa; experiment: MTS cytotoxicity assay, HeLa; assay type: cell-based; details: Homo sapiens, 72 h, read-out: Cytotoxicity IC50 ± SEM, Hela, MTS, 72 h
# Summary of the method: (§1)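 HeLa, MGC-803 and SW480 cells were maintained in DMEM with 10% FBS at 37 °C and 5% CO2. Each line was plated at 5∗10^3 cells/well in 100 μL and treated with test compound for 72 h. MTS solution was added and incubated 3 more h at 37 °C, then absorbance was measured at 490 nm. Assays were run in triplicate with triplicate wells; IC50 was obtained by curve fitting.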
# [2] = system: THP-1; experiment: MTS cytotoxicity assay, THP-1; assay type: cell-based; details: Homo sapiens, THP-1, 72 h, read-out: Cytotoxicity IC50 ± SEM, THP-1
# Summary of the method: (§2)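 RPMI8226, THP-1 and Ramos cells were grown in RPMI 1640 with 10% FBS at 37 °C and 5% CO2. Cells were seeded in 100 μL at 1∗104/well (RPMI8226) or 5∗104/well (THP-1, Ramos) and exposed to test compound for 72 h. MTS was then added for 3 h at 37 °C, and OD was read at 490 nm. Triplicate experiments, triplicate wells each; IC50 from curve fitting.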
# [3] = molecular target: β5 catalytic subunit (chymotrypsin-like activity) (Homo sapiens, UniProt P20618+P28074); experiment: Proteasome-Glo cell-based chymotrypsin-like; details: CT-L; for fold increase in inhibitory activity than compounds with unsubstituted phenyl: vs 30, 29 and BSc2189
# [4] = system: chymotrypsin-like subunit; details: cited from earlier work
# [5] = system: Ramos (RA 1); experiment: MTS cytotoxicity assay, Ramos; assay type: cell-based; details: Homo sapiens, 72 h, read-out: Cytotoxicity IC50 ± SEM, Ramos (RA 1)
# Summary of the method: as §2
# [6] = system: RPMI8226; experiment: MTS cytotoxicity assay, RPMI8226; assay type: cell-based; details: Homo sapiens, RPMI-8226, 72 h, read-out: Cytotoxicity IC50 ± SEM, RPMI8226
# Summary of the method: as §2
# [7] = system: SW480; experiment: MTS cytotoxicity assay, SW480; assay type: cell-based; details: Homo sapiens, SW480, 72 h, read-out: Cytotoxicity IC50 ± SEM, SW480
# Summary of the method: as §1
# [8] = system: MGC-803; experiment: MTS cytotoxicity assay, MGC-803; assay type: cell-based; details: Homo sapiens, MGC-803, 72 h, read-out: Cytotoxicity IC50 ± SEM, MGC-803
# Summary of the method: as §1
# [9] = system: HeLa; details: read-out: IC50 in HeLa cells, previously published value; cited from earlier work
smiles,measurement,setting,value
"COc1ccc(C[C@H](NC(=O)[C@H](C)NC(=O)CN2CCOCC2)C(=O)N[C@@H](Cc2ccccc2)C(=O)[C@@]2(C)CO2)cc1 [ONX-0914, reference compound]",IC50,[1],590 nM
same,IC50,[2],202 nM
"CC(=O)c1cccc(NC(=O)C(=O)[C@H](CC(C)C)NC(=O)[C@H](CC(C)C)NC(=O)[C@H](CC(C)C)NC(=O)OCc2ccccc2)c1 [Compound 38, ((S)-1-(((S)-1-(((S)-1-((3-acetylphenyl)amino)-5-methyl-1,2-dioxohexan-3-yl)amino)-4-methyl-1-oxopentan-2-yl)amino)-4-methyl-1-oxopentan-2-yl) carbamic acid benzyl ester]",fold increase in inhibitory activity than compounds with unsubstituted phenyl,[3],1.5–4 fold
"CC(=O)c1cccc(NC(=O)C(=O)[C@H](CC(C)C)NC(=O)[C@H](Cc2c[nH]c3ccccc23)NC(=O)[C@H](CC(C)C)NC(=O)OCc2ccccc2)c1 [Compound 35, ((S)-1-(((S)-1-(((S)-1-((3-acetylphenyl)amino)-5-methyl-1,2-dioxohexan-3-yl)amino)-3-(1H-indol-3-yl)-1-oxopropan-2-yl)amino)-4-methyl-1-oxopentan-2-yl)carbamic acid benzyl ester]",fold increase in inhibitory activity than compounds with unsubstituted phenyl,[3],1.5–4 fold
Cc1ccc(NC(=O)C(=O)C(CC(C)C)NC(=O)C(CC(C)C)NC(=O)C(CC(C)C)NC(=O)OCc2ccccc2)c(C)c1 (stereo not drawn) [BSc4999],fold more potent than BSc2189,[4],about 2 fold
"CC(C)C[C@H](NC(=O)OCc1ccccc1)C(=O)N[C@@H](Cc1c[nH]c2ccccc12)C(=O)N[C@@H](CC(C)C)C(=O)C(=O)Nc1cccc2ccccc12 [Compound 37, ((S)-1-(((S)-3-(1H-indol-3-yl)-1-(((S)-5-methyl-1-(naphthalen-1-ylamino)-1,2-dioxohexan-3-yl)amino)-1-oxopropan-2-yl)amino)-4-methyl-1-oxopentan-2-yl) carbamic acid benzyl ester]",fold decrease in inhibitory potency over 29,[3]; 1-naphthyl vs unsubstituted phenyl head group,2 fold
"CC(=O)c1ccc(-c2ccc(C(=O)N[C@@H](CC(C)C)C(=O)N[C@@H](CC(C)C)C(=O)N[C@@H](CC(C)C)C(=O)C(=O)Nc3cccc(C(C)=O)c3)o2)cc1 [Compound 46, 5-(4-acetylphenyl)-N-((S)-1-(((S)-1-(((S)-1-((3-acetylphenyl)amino)-5-methyl-1,2-dioxohexan-3-yl)amino)-4-methyl-1-oxopentan-2-yl)amino)-4-methyl-1-oxopentan-2-yl)furan-2-carboxamide]",IC50,[5],26.13 ± 0.18 nM
same,IC50,[6],38.1 ± 1.19 nM
same,IC50,[1],260 ± 4.34 nM
same,IC50,[2],94.4 ± 1.45 nM
same,IC50,[7],79.3 ± 1.87 nM
same,IC50,[8],79 ± 12.6 nM
"CC(C)C[C@H](NC(=O)OCc1ccccc1)C(=O)N[C@@H](Cc1c[nH]c2ccccc12)C(=O)N[C@@H](CC(C)C)C(=O)C(=O)Nc1cccc(S(C)(=O)=O)c1 [Compound 36, ((S)-1-(((S)-3-(1H-indol-3-yl)-1-(((S)-5-methyl-1-((3-(methylsulfonyl)phenyl)amino)-1,2-dioxohexan-3-yl)amino)-1-oxopropan-2-yl)amino)-4-methyl-1-oxopentan-2-yl)carbamic acid benzyl ester]",fold increase in inhibitory activity than compounds with unsubstituted phenyl,[3],1.5–4 fold
"CC(C)C[C@H](NC(=O)OCc1ccccc1)C(=O)N[C@@H](CC(C)C)C(=O)N[C@@H](CC(C)C)C(=O)C(=O)Nc1ccccc1-c1ccccc1 [Compound 41, ((S)-1-(((S)-1-(((S)-1-([1,1′-biphenyl]-2-ylamino)-5-methyl-1,2-dioxohexan-3-yl)amino)-4-methyl-1-oxopentan-2-yl)amino)-4-methyl-1-oxopentan-2-yl)carbamic acid benzyl ester]",fold reduced inhibitory activity,[3]; phenyl in ortho position of head group phenyl,up to 150 fold
"CC(=O)c1cccc(NC(=O)C(=O)[C@H](CC(C)C)NC(=O)[C@H](Cc2ccccc2)NC(=O)[C@H](CC(C)C)NC(=O)OCc2ccccc2)c1 [Compound 34, ((S)-1-(((S)-1-(((S)-1-((3-acetylphenyl)amino)-5-methyl-1,2-dioxohexan-3-yl)amino)-1-oxo-3-phenylpropan-2-yl)amino)-4-methyl-1-oxopentan-2-yl)carbamic acid benzyl ester]",fold increase in inhibitory activity than compounds with unsubstituted phenyl,[3],1.5–4 fold
CC(C)C[C@H](NC(=O)OCc1ccccc1)C(=O)N[C@@H](CC(C)C)C(=O)N[C@@H](CC(C)C)C(=O)C(=O)Nc1ccccc1 [BSc2189],IC50,[9],254 nM
"COc1cccc(NC(=O)C(=O)[C@H](CC(C)C)NC(=O)[C@H](CC(C)C)NC(=O)[C@H](CC(C)C)NC(=O)c2ccc(-c3ccc(C(C)=O)cc3)o2)c1 [Compound 47, N-((S)-1-(((S)-1-(((S)-1-((3-methoxyphenyl)amino)-5-methyl-1,2-dioxohexan-3-yl)amino)-4-methyl-1-oxopentan-2-yl)amino)-4-methyl-1-oxopentan-2-yl)5-(4-acetylphenyl)-furan-2-carboxamide]",IC50,[5],38.3 ± 3.04 nM
same,IC50,[6],43.4 ± 1.04 nM
same,IC50,[1],239 ± 3.28 nM
same,IC50,[2],97.9 ± 2.79 nM
same,IC50,[7],74.5 ± 3.13 nM
same,IC50,[8],85.4 ± 6.73 nM
"CC(C)C[C@H](NC(=O)[C@H](Cc1ccccc1)NC(=O)[C@H](CC1CCCCC1)NC(=O)OCc1ccccc1)C(=O)C(=O)Nc1ccccc1 [Compound 31, ((2S)-3-cyclohexyl-1-(((2S)-1-((5-methyl-1,2-dioxo-1-(phenylamino)hexan-3-yl)amino)-1-oxo-3-phenylpropan-2-yl)amino)-1-oxopropan-2-yl)carbamic acid benzyl ester]",fold increase in potency relative to analog 28,[3]; vs 28 with Ala at P3,3 fold
same,fold reduced activity compared with 30,[3]; vs 30 with Leu at P3,~3 fold
